Results from ChEMBL document CHEMBL2384906, “Biological activity, design, synthesis and structure activity relationship of some novel derivatives of curcumin containing sulfonamides” (Eur J Med Chem, 2013).
Converted amounts (≈) assume the structure as drawn. The source made the active and inactive calls. The rule behind the calls is not given here.

Legend:
[1] = test system: Aspergillus niger; test: Antifungal activity against Aspergillus niger MTCC 1108 assessed as zone of inhibition at 40 uM after 48 hrs by disc diffusion method; format: functional
In short: (§1)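 Spores from 4-day potato dextrose agar cultures, suspended in sterile water at 1.5 × 10⁵ CFU/mL. 0.2 mL was spread on potato dextrose agar. 5 mm filter-paper discs soaked with test compound were laid on the lawn. Incubation was 48 h at 28 °C, then the inhibition zone was measured in mm. Fluconazole was the positive control and acetone the negative control.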

[2] = test system: Salmonella typhi; test: Antimicrobial activity against Salmonella typhi ATCC 23564 after 24 hrs by broth micro serial dilution method; format: functional, Salmonella enterica subsp. enterica serovar Typhi; settings: Salmonella enterica, ATCC 23564, 24 h
[3] = test system: Escherichia coli; test: Antimicrobial activity against Escherichia coli ATCC 35218 assessed as diameter of inhibition zone at 40 uM after 24 hrs by Kirby -Baur disc diffusion method; format: functional; settings: ATCC 35218, 24 h, read-out: DIZ
In short: (§2)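 Kirby-Bauer disc diffusion was used. Acetone stocks (160 µM) were serially doubled down to 80, 40 and 20 µM. 4 µL of each went onto 5 mm sterile paper discs, which were dried 30 min at 50 °C. Inoculum was 1.5 × 10⁸ CFU/mL diluted to 3 × 10² CFU/mL, and 50 µL was spread on Mueller-Hinton agar. After 24 h at 37 °C the inhibition-zone diameter was measured. Ciprofloxacin served as positive control.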

[4] = test system: Aspergillus flavus; test: Antifungal activity against Aspergillus flavus MTCC 1021 after 48 hrs; format: functional
[5] = test system: Staphylococcus aureus; test: Antimicrobial activity against Staphylococcus aureus ATCC 11632 assessed as diameter of inhibition zone at 20 uM after 24 hrs by Kirby -Baur disc diffusion method; format: functional; in short: as §2
[6] = test system: Curvularia lunata; test: Antifungal activity against Curvularia lunata MTCC 581 after 48 hrs; format: functional; settings: MTCC 581, 48 h
[7] = test system: Salmonella typhi; test: Antimicrobial activity against Salmonella typhi ATCC 23564 assessed as diameter of inhibition zone at 40 uM after 24 hrs by Kirby -Baur disc diffusion method; format: functional, Salmonella enterica subsp. enterica serovar Typhi; settings: Salmonella enterica, ATCC 23564, 24 h; read-out: DIZ
[8] = test system: Salmonella typhi; test: Antimicrobial activity against Salmonella typhi ATCC 23564 assessed as diameter of inhibition zone at 80 uM after 24 hrs by Kirby -Baur disc diffusion method; format: functional, Salmonella enterica subsp. enterica serovar Typhi; settings: Salmonella enterica, ATCC 23564, 24 h; read-out: DIZ
[9] = test system: HeLa; test: Cytotoxicity against human HeLa cells after 24 hrs by MTT assay; format: functional, cell-based
In short: (§3)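 The MTT assay seeded 5 × 10⁴ cells per well and grew them 24 h in RPMI 1640 with compound at 2.5–200 µM. Medium without cells was the blank and adriamycin the positive control. MTT was added for 4 h at 37 °C, formazan was solubilised, and absorbance was read at 570 nm. IC50 is the concentration that cuts viability 50% against untreated cells.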

[10] = test system: Staphylococcus aureus; test: Antimicrobial activity against Staphylococcus aureus ATCC 11632 assessed as diameter of inhibition zone at 80 uM after 24 hrs by Kirby -Baur disc diffusion method; format: functional; settings: ATCC 11632, 24 h, read-out: DIZ; in short: as §2
[11] = test system: Pseudomonas aeruginosa; test: Antimicrobial activity against Pseudomonas aeruginosa ATCC 15499 assessed as diameter of inhibition zone at 80 uM after 24 hrs by Kirby -Baur disc diffusion method; format: functional; settings: ATCC 15499, 24 h, read-out: DIZ; in short: as §2
[12] = test system: QG-56; test: Cytotoxicity against human QG56 cells after 24 hrs by MTT assay; format: functional, cell-based; in short: as §3
[13] = test system: Curvularia lunata; test: Antifungal activity against Curvularia lunata MTCC 581 assessed as zone of inhibition at 40 uM after 48 hrs by disc diffusion method; format: functional; in short: as §1
[14] = test system: Pseudomonas aeruginosa; test: Antimicrobial activity against Pseudomonas aeruginosa ATCC 15499 assessed as diameter of inhibition zone at 20 uM after 24 hrs by Kirby -Baur disc diffusion method; format: functional; in short: as §2
[15] = test system: Trichoderma viride; test: Antifungal activity against Trichoderma viride MTCC 1107 after 48 hrs; format: functional; settings: MTCC 1107, 48 h
[16] = test system: Escherichia coli; test: Antimicrobial activity against Escherichia coli ATCC 35218 assessed as diameter of inhibition zone at 80 uM after 24 hrs by Kirby -Baur disc diffusion method; format: functional; settings: ATCC 35218, 24 h, read-out: DIZ; in short: as §2
[17] = test system: Pseudomonas aeruginosa; test: Antimicrobial activity against Pseudomonas aeruginosa ATCC 15499 after 24 hrs by broth micro serial dilution method; format: functional; settings: ATCC 15499, 24 h
In short: (§4)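 This was broth microdilution in autoclaved Mueller-Hinton broth. 150 µL of compound per well was serially diluted […], and 50 µL of test organism was added. Plates were incubated 24 h at 37 °C and optical density was read.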

[18] = test system: Escherichia coli; test: Antimicrobial activity against Escherichia coli ATCC 35218 assessed as diameter of inhibition zone at 20 uM after 24 hrs by Kirby -Baur disc diffusion method; format: functional; in short: as §2
[19] = test system: Aspergillus niger; test: Antifungal activity against Aspergillus niger MTCC 1108 assessed as zone of inhibition at 20 uM after 48 hrs by disc diffusion method; format: functional; in short: as §1
[20] = test system: Aspergillus niger; test: Antifungal activity against Aspergillus niger MTCC 1108 after 48 hrs; format: functional; settings: MTCC 1108, 48 h
[21] = test system: HepG2; test: Cytotoxicity against human HepG2 cells after 24 hrs by MTT assay; format: functional, cell-based; in short: as §3
[22] = test system: Salmonella typhi; test: Antimicrobial activity against Salmonella typhi ATCC 23564 assessed as diameter of inhibition zone at 20 uM after 24 hrs by Kirby -Baur disc diffusion method; format: functional, Salmonella enterica subsp. enterica serovar Typhi; settings: Salmonella enterica, ATCC 23564, 24 h; read-out: DIZ
[23] = test system: Aspergillus niger; test: Antifungal activity against Aspergillus niger MTCC 1108 assessed as zone of inhibition at 80 uM after 48 hrs by disc diffusion method; format: functional; settings: MTCC 1108, 48 h, read-out: IZ; in short: as §1
[24] = test system: Bacillus cereus; test: Antimicrobial activity against Bacillus cereus MTCC 7350 assessed as diameter of inhibition zone at 40 uM after 24 hrs by Kirby -Baur disc diffusion method; format: functional; in short: as §2
[25] = test system: Pseudomonas aeruginosa; test: Antimicrobial activity against Pseudomonas aeruginosa ATCC 15499 assessed as diameter of inhibition zone at 40 uM after 24 hrs by Kirby -Baur disc diffusion method; format: functional; in short: as §2
[26] = test system: Escherichia coli; test: Antimicrobial activity against Escherichia coli ATCC 35218 after 24 hrs by broth micro serial dilution method; format: functional; settings: ATCC 35218, 24 h; in short: as §4
[27] = test system: Aspergillus flavus; test: Antifungal activity against Aspergillus flavus MTCC 1021 assessed as zone of inhibition at 80 uM after 48 hrs by disc diffusion method; format: functional; in short: as §1
[28] = test system: Trichoderma viride; test: Antifungal activity against Trichoderma viride MTCC 1107 assessed as zone of inhibition at 20 uM after 48 hrs by disc diffusion method; format: functional; in short: as §1
[29] = test system: Curvularia lunata; test: Antifungal activity against Curvularia lunata MTCC 581 assessed as zone of inhibition at 20 uM after 48 hrs by disc diffusion method; format: functional; in short: as §1
[30] = test system: Bacillus cereus; test: Antimicrobial activity against Bacillus cereus MTCC 7350 assessed as diameter of inhibition zone at 20 uM after 24 hrs by Kirby -Baur disc diffusion method; format: functional; in short: as §2
[31] = test system: Bacillus cereus; test: Antimicrobial activity against Bacillus cereus MTCC 7350 assessed as diameter of inhibition zone at 80 uM after 24 hrs by Kirby -Baur disc diffusion method; format: functional; settings: MTCC 7350, 24 h, read-out: DIZ; in short: as §2
[32] = test system: Staphylococcus aureus; test: Antimicrobial activity against Staphylococcus aureus ATCC 11632 assessed as diameter of inhibition zone at 40 uM after 24 hrs by Kirby -Baur disc diffusion method; format: functional; in short: as §2
[33] = test system: Trichoderma viride; test: Antifungal activity against Trichoderma viride MTCC 1107 assessed as zone of inhibition at 40 uM after 48 hrs by disc diffusion method; format: functional; settings: MTCC 1107, 48 h, read-out: IZ; in short: as §1
[34] = test system: Bacillus cereus; test: Antimicrobial activity against Bacillus cereus MTCC 7350 after 24 hrs by broth micro serial dilution method; format: functional; settings: MTCC 7350, 24 h; in short: as §4
[35] = test system: HCT-116; test: Cytotoxicity against human HCT116 cells after 24 hrs by MTT assay; format: functional, cell-based; in short: as §3
[36] = test system: Curvularia lunata; test: Antifungal activity against Curvularia lunata MTCC 581 assessed as zone of inhibition at 80 uM after 48 hrs by disc diffusion method; format: functional; settings: MTCC 581, 48 h, read-out: IZ; in short: as §1
[37] = test system: Trichoderma viride; test: Antifungal activity against Trichoderma viride MTCC 1107 assessed as zone of inhibition at 80 uM after 48 hrs by disc diffusion method; format: functional; settings: MTCC 1107, 48 h, read-out: IZ; in short: as §1
[38] = test system: Mus musculus; test: Antiinflammatory activity in mouse assessed as inhibition of carrageenan-induced increase in paw volume at 200 mg/kg administered 1 hr prior to carrageenan challenge measured after 3 hrs relative to control; format: functional
In short: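 Mice were fasted 2 h and placed in groups of five. Controls received saline i.p. Phenylbutazone was given at 100 mg/kg i.p., curcumin at 200 mg/kg i.p., and derivatives at 200 mg/kg. After 1 h, 0.1 mL of 1% carrageenan in saline was injected subplantar into the right hind paw. Paw volume was followed by plethysmometer for 3 h, and % inhibition was calculated as (Vc − Vt)/Vc × 100.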

[39] = test system: Staphylococcus aureus; test: Antimicrobial activity against Staphylococcus aureus ATCC 11632 after 24 hrs by broth micro serial dilution method; format: functional; settings: ATCC 11632, 24 h; in short: as §4
[40] = ATCC 11632, 24 h, read-out: DIZ
[41] = ATCC 15499, 24 h, read-out: DIZ

SMILES	MIC [2]	zone of inhibition at 40 µM [3]	MIC [4]	MIC [6]	zone of inhibition at 40 µM [7]	zone of inhibition at 80 µM [8]	IC50 [9]	zone of inhibition at 80 µM [10]	zone of inhibition at 80 µM [11]	IC50 [12]	MIC [15]	zone of inhibition at 80 µM [16]	MIC [17]	inhibition zone (IZ) [19]	MIC [20]	IC50 [21]	zone of inhibition at 20 µM [22]	zone of inhibition at 80 µM [23]	diameter of the inhibition zone (DIZ) [24]	MIC [26]	further results
COc1cc(/C=C/C(O)=C/C(/C=C/c2ccc(O)c(OC)c2)=N/c2ccc(S(N)(=O)=O)cc2)ccc1O	40 µM (≈ 20.9 µg/mL)	13 mm	inactive	80 µM (≈ 41.8 µg/mL)	11 mm	13 mm	100 µM	14 mm	11 mm	100 µM	80 µM (≈ 41.8 µg/mL)	15 mm	> 80 µM	inactive	40 µM (≈ 20.9 µg/mL)	50 µM	9 mm	11 mm	inactive	40 µM (≈ 20.9 µg/mL)	zone of inhibition at 40 µM ([1]; MTCC 1108, 48 h, read-out: IZ): 9 mm; zone of inhibition at 20 µM [5, 40]: 10 mm; zone of inhibition at 40 µM ([13]; MTCC 581, 48 h, read-out: IZ): 9 mm; diameter of the inhibition zone (DIZ) [14]: inactive; zone of inhibition at 20 µM ([18]; ATCC 35218, 24 h, read-out: DIZ): 12 mm; diameter of the inhibition zone (DIZ) [25]: inactive; inhibition zone (IZ) [27]: inactive; inhibition zone (IZ) [28]: inactive; inhibition zone (IZ) [29]: inactive; diameter of the inhibition zone (DIZ) [30]: inactive; zone of inhibition at 80 µM [31]: 9 mm; zone of inhibition at 40 µM [32, 40]: 13 mm; zone of inhibition at 40 µM [33]: 10 mm; MIC [34]: > 80 µM; IC50 [35]: 50 µM; zone of inhibition at 80 µM [36]: 12 mm; zone of inhibition at 80 µM [37]: 11 mm; inhibition in vivo at 200 mg/kg [38]: 29%; MIC [39]: 40 µM (≈ 20.9 µg/mL)
COc1cc(/C=C/C(CC(/C=C/c2ccc(O)c(OC)c2)=N/c2ccc(S(N)(=O)=O)cc2)=N\c2ccc(S(N)(=O)=O)cc2)ccc1O	40 µM (≈ 27.1 µg/mL)	10 mm	inactive	> 80 µM	11 mm	16 mm	100 µM	10 mm	18 mm	> 100 µM	40 µM (≈ 27.1 µg/mL)	12 mm	40 µM (≈ 27.1 µg/mL)	inactive	> 80 µM	> 100 µM	9 mm	9 mm	inactive	40 µM (≈ 27.1 µg/mL)	inhibition zone (IZ) [1]: inactive; diameter of the inhibition zone (DIZ) [5]: inactive; inhibition zone (IZ) [13]: inactive; zone of inhibition at 20 µM [14, 41]: 9 mm; diameter of the inhibition zone (DIZ) [18]: inactive; zone of inhibition at 40 µM [25, 41]: 11 mm; inhibition zone (IZ) [27]: inactive; inhibition zone (IZ) [28]: inactive; inhibition zone (IZ) [29]: inactive; zone of inhibition at 80 µM [31]: 11 mm; diameter of the inhibition zone (DIZ) [32]: inactive; zone of inhibition at 40 µM [33]: 10 mm; MIC [34]: 40 µM (≈ 27.1 µg/mL); IC50 [35]: 100 µM; zone of inhibition at 80 µM [36]: 9 mm; zone of inhibition at 80 µM [37]: 11 mm; inhibition in vivo at 200 mg/kg [38]: 12.9%; MIC [39]: > 80 µM
